Active and inactive are the calls of the source.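 Rule for the calls: active = fitted curve reaches a 35% signal drop at a concentration no higher than twice the top valid dose, in duplicate at both wavelengths; inactive = the rest, including activity in the opposite direction.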
Test: P. aeruginosa growth delay under iron chelation, dose response, whole organism, absorbance 405 nm, EDDHA, dry powder, set 8 (AID 624102)
Conditions: P. aeruginosa with EDDHA, growth/pyoverdine A405, 24-30 h; series mostly up to 120 µM; activity change, negative = inhibition: at the top concentration
Outline: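 Test system: P. aeruginosa ATCC 15692 cells | Input: Bacterial inoculum at final OD600 of 0.0000005 | Medium: Succinate M9 plus 2 µM EDDHA | Timing: Bacterial growth with compound for 24-30 h at 37 °C | Signal: Absorbance at 405 nm reflecting pyoverdine production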

Activity change, negative = inhibition, inactive:
CN(C)CCCC(C#N)c1ccc(F)cc1 (centres undefined) -30.1%, CCCCC(c1ccc(Cl)cc1)c1nn[nH]n1 (centres undefined) -6.73%, N#CC(c1ccc(Cl)cc1)N1CCCC1 (centres undefined) -18.7%, CCCCC(C#N)c1ccccn1 (centres undefined) 9.67%, COCCNC(C#N)c1ccc(Cl)cc1 (centres undefined) 1.55%, N#Cc1cccc(C(C#N)c2ccc(F)cc2)n1 (centres undefined) -3.09%, COCCC(C#N)c1ccc(Cl)cc1 (centres undefined) -19.6%, N#CC1c2ccc(Cl)cc2CCc2cccnc21 (centres undefined) 25.8%, COCCOCCC(C#N)c1ccc(F)cc1 (centres undefined) -11.5%, N#CC(c1ccc(F)cc1)c1cccc(Cl)n1 (centres undefined) -19.5%, COCCOCCC(C#N)c1ccc(Cl)cc1 (centres undefined) 5.21%, CCCCC(C#N)c1ccc(Cl)cc1 (centres undefined) -0.081%, N#CC(c1ccc(Cl)cc1)c1ccccn1 (centres undefined) -21.4%, CCCCC(C#N)c1ccc(F)cn1 (centres undefined) 1.31%, N#CC(c1ccc(C(F)(F)F)c(Cl)n1)c1ccccc1OC(F)(F)F (centres undefined) -13.1%, Clc1ccc(C(c2cccc(Cl)n2)c2nn[nH]n2)cc1 (centres undefined) 20.6%, CCCCC(C#N)c1ccc(Cl)cn1 (centres undefined) -2.26%, COCCC(C#N)c1ccc(F)cc1 (centres undefined) 11%, CCCCC(C#N)c1ccc(F)cc1 (centres undefined) 6.71%
